Compound activity as filed in PubChem.
FN deposit inh: fibronectin deposition inhibition; AH1F fibroblasts, Alexa488-fibronectin deposition fluorescence, overnight; inhibition, % at 12.6 µM; 350,000 compounds, 0.086% hits;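 active means mean inhibition across replicates of 30% or more, regardless of how many single replicates reach that level; inconclusive means mean under 30% yet at least half of replicates reach 30%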;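 further: positive control wells lacked labelled fibronectin entirely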
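Material – AH1F fibroblast monolayer, labelled fibronectin deposition · Reagent – labelled fibronectin 24 nM · Timing – 1 h adhesion, overnight exposure · Measured by – fluorescence at 485 nm excitation, 525 nm emission · Read-out – inhibition of fibronectin deposition signal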
Statin myotox sup: suppression of simvastatin myotoxicity; AID 602340; C2C12 myotubes + simvastatin, ATP luminescence, 48 h; scaled: DMSO 0, geranylgeraniol control 100; rescue of ATP level, % at 7.49 µM; 330,000 compounds, 0.78% hits;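 active means mean ATP rescue above about 67%, or every replicate alone reaching that limit, limit read from the data, passing the limit was not always enough; inconclusive means no clear call, values can overlap the other calls; inactive means mean under the limit and some replicate under it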;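 further: myotubes were challenged with 10 µM simvastatin during compound exposure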
rRNA inh HTS: inhibitors of bacterial rRNA selective over humanized ribosomes; 350,000 compounds, 1.6% hits; E. coli WT GFP vs humanized-ribosome RFP mutants, fluorescence, 24 h; hits give low values; DMSO median 0, no signal -100; AID 720706; GFP signal change (wild-type ribosome), % (test concentration not listed);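 active means significant combined selectivity score with lowered wild-type GFP, culture density cut under 30%, mutant RFP and density less affected; inactive means any of these conditions unmet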
E-selectin induc: induces E-selectin expression in human endothelial cells | P16581 | HUVEC E-selectin immunofluorescence imaging; normalized: neutral wells 0, TNF-alpha wells 100 | activation, % at 7.58 µM | 260,000 compounds, 0.37% hits;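 active means mean E-selectin-positive cell signal at least 10% of the positive control, reached in at least 60% of replicates, without over 20% cell loss; inconclusive means no rule given, readout overlaps actives, possibly toxicity-flagged; inactive means the rest, including those meeting only one limit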
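material = human umbilical vein endothelial cells (HUVEC), E-selectin induction | quantity = 3,000 cells/well | medium = EGM-2 growth medium on 0.1% gelatin-coated wells | technique = immunofluorescence imaging | read-out basis = % PE-positive cells | control set = TNF-alpha positive control, DMSO neutral control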
SIRT5 block: blocks human SIRT5 desuccinylation of peptide; AID 652115; inhibition, % at 15 µM; Q9NXA8; 330,000 compounds, 1.1% hits; Purified SirT5, succinyl-peptide AMC, trypsin-coupled fluorescence; in the data active means inhibition above about 15%; inconclusive means no clear call, values can overlap the other calls
Target sequence (Q9NXA8 whole entry, looked up): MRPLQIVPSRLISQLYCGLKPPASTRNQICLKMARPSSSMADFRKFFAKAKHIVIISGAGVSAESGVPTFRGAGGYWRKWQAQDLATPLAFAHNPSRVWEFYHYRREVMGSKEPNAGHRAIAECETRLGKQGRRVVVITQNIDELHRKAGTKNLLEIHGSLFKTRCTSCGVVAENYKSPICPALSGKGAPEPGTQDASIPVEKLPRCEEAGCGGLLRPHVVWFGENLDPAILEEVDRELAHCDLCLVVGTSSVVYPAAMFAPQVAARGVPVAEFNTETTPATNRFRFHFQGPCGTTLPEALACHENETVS
FGF22 binding: FGF22 (human) thermal shift binding; recombinant FGF22 thermal shift, SYPRO orange fluorescence; percent of sucrose octasulfate shift, DMSO zero; activity (Tm shift, normalised), % at 9.99 µM; 340,000 compounds, 1.5% hits; AID 651658;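 active means mean Tm shift, scaled 0 neutral to 100 positive control, at about 1.3% or above, every replicate too, limit read from the data; inconclusive means no clear call, values can overlap the other calls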
Target sequence (Q9HCT0 whole entry, looked up): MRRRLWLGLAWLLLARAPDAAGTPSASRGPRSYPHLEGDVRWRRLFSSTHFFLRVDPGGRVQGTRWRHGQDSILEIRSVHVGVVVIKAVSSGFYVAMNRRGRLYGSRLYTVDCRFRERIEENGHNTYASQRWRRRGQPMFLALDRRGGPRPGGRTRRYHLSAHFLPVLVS
Active calls of the source: *; ? = inconclusive; . = no result shown; ! = not active in a repeat. An excerpt weighted towards active compounds, which were near 4% of everything screened.

SMILES | FN deposit inh | Statin myotox sup | rRNA inh HTS | E-selectin induc | SIRT5 block | FGF22 binding
Cc1ccc(S(=O)(=O)Nc2ccc3c(c2)CC(=O)N([C@H](C)CO)C[C@H](C)[C@@H](CN(C)Cc2ccc(C(F)(F)F)cc2)O3)cc1 | . | 115.4* | -0.1 | 0.2 | . | .
Cc1cccc(Nc2nc(N)nc(-c3oc4ccccc4c3C)n2)c1 | 2.8 | -10.0 | 17.6 | . | -9.9 | 38.8*
C[C@H](CO)N1C[C@H](C)[C@H](CN(C)C(=O)Nc2ccc3c(c2)OCO3)OCCCC[C@H](C)Oc2ccc(NS(=O)(=O)c3ccccc3)cc2C1=O | 1.5 | . | -3.3 | 1.5 | 7.3 | -0.3
CSc1ccccc1C(=O)N1CCCCC1 | -7.6 | . | 15.1 | -0.1 | 20.0* | 0.1
C[C@@H]1CCCCO[C@H](CN(C)C)[C@@H](C)CN([C@H](C)CO)C(=O)c2cc(NC(=O)c3ccccc3)ccc2O1 | . | 10.2 | 4.0 | 0.5 | 1.6 | 0.1
COc1ccc(S(=O)(=O)N(C)C[C@H]2OCCCC[C@@H](C)Oc3ccc(NC(=O)Nc4ccc(C(F)(F)F)cc4)cc3C(=O)N([C@@H](C)CO)C[C@H]2C)cc1 | -7.7 | -40.4 | 2.8 | 0.2 | 8.4 | -0.5
CC(=O)Nc1ccccc1C(F)(F)F | 1.2 | . | 17.8 | . | -2.0 | 0.0
O=[N+]([O-])c1cc(S(=O)(=O)O)cc([N+](=O)[O-])c1NN(c1ccccc1)c1ccccc1 | -1.6 | -4.8 | -1.2 | 55.8* | 4.2 | -0.4
O=C(C[C@@H]1CC[C@H](NC(=O)c2ccncc2)[C@H](CO)O1)NCC1CC1 | 2.1 | 0.7 | 1.3 | -0.3 | -3.2 | -0.1
COc1ccc(NC(=O)c2nc(S(=O)(=O)Cc3cccc(C)c3)ncc2Cl)c(OC)c1 | 47.5* | 31.0 | 6.7 | -0.1 | -3.6 | 0.0
C[C@@H]1CN([C@@H](C)CO)C(=O)CCCn2cc(nn2)CO[C@@H]1CN(C)Cc1ccc2cccnc2c1 | 4.3 | 11.2 | 1.3 | 0.4 | . | .
CCOc1ccc(-c2c(C(=O)N/N=C/c3c[nH]c4ccccc34)nnn2-c2nonc2N)cc1 | -9.2 | 0.5 | -8.5 | . | 5.1 | 43.0*
CO[C@@H]1CN(C)C(=O)c2cc(NC(=O)C3CCCC3)ccc2OC[C@@H](C)N(C(=O)CC2CC2)C[C@@H]1C | . | 5.1 | 3.2 | -0.1 | -2.5 | -0.2
COc1ccccc1CC(=O)c1ccccc1OC | 1.8 | 0.8 | -7.8 | 0.5 | . | 43.5*
Cc1nnc(N2C(=O)C(O)=C(C(=O)c3ccco3)C2c2ccc(C(C)(C)C)cc2)s1 (centres undefined) | . | 116.7* | . | . | . | .
CCC(C)Sc1nc2c(c(=O)[nH]c(=O)n2C)n1Cc1ccc(Cl)cc1 (centres undefined) | . | 130.2* | . | . | . | .
COc1cc(C(=O)NCC2(N(C)C)CCCCC2)ccc1OCc1ccccc1 | -0.1 | -55.9 | 4.5 | . | 64.7* | 41.3
COc1ccc(Cl)cc1-n1c(=S)sc2c(=O)[nH]c(SCC(=O)C(C)(C)C)nc21 | 3.1 | -6.7 | -23.5* | -0.1 | 1.0 | 0.8
Cc1noc(C)c1NC(=O)N(C)C[C@@H]1OCc2cnnn2CCCC(=O)N([C@H](C)CO)C[C@H]1C | 3.8 | -2.9 | 4.0 | -0.3 | -1.8 | 0.0
COc1ccc(NC(=O)N2CCN(C(=O)Nc3ccc(OC)cc3)CC2)cc1 | -3.5 | 23.4 | 9.0 | 3.0 | 1.1 | 0.3
O=C(O)C1C2CCC(CC2)C1C(=O)O (centres undefined) | -9.6 | -4.8 | . | . | 0.9 | -0.1
N#Cc1cc2ccc(N3CCOCC3)cc2cc1C#N | . | 12.3 | -34.2* | . | -0.8 | -0.4
Nn1c(SCC(=O)N2CCN(S(=O)(=O)c3ccccc3)CC2)nnc1-c1cccs1 | . | 125.8* | . | . | . | .
C[C@H]1CN([C@@H](C)CO)S(=O)(=O)c2ccc(C#CC3CCCC3)cc2O[C@@H]1CN(C)C(=O)Nc1cc(F)ccc1F | . | -9.9 | 1.8 | -0.3 | 19.7* | 0.2
C[C@H]1CN([C@@H](C)CO)C(=O)c2cc(NC(=O)C3CC3)ccc2O[C@@H]1CN(C)Cc1ccc(C(F)(F)F)cc1 | . | 4.1 | -1.7 | -0.2 | 0.4 | -0.3
SMILES | FN deposit inh | Statin myotox sup | rRNA inh HTS | E-selectin induc | SIRT5 block | FGF22 binding
Cc1cc(CNC(=O)COc2cc(F)ccc2[N+](=O)[O-])c2ccccc2n1 | 7.5 | 2.4 | -0.5 | -2.4 | 1.5 | 0.0
COc1ccccc1S(=O)(=O)N(C)C[C@H]1Oc2cc(Br)ccc2S(=O)(=O)N([C@H](C)CO)C[C@H]1C | 4.0 | 0.6 | -34.0*! | 2.8 | 0.9 | -0.2
CCOc1ccc(OCc2ccc(C(=O)NN)o2)cc1 | -3.3 | . | -13.4 | 8.6 | 2.4 | 0.0
C[C@H]1CN([C@@H](C)CO)C(=O)c2cccc(NC(=O)c3cnccn3)c2O[C@H]1CN(C)S(=O)(=O)c1ccc(Cl)cc1 | 3.1 | . | -6.7 | -0.2 | . | .
C[C@@H]1CN([C@@H](C)CO)C(=O)c2cc(NC(=O)c3ccncc3)ccc2O[C@@H](C)CCCCO[C@H]1CN(C)S(C)(=O)=O | . | -49.0 | -0.6 | -0.1 | . | -0.4
C[C@@H]1CN([C@H](C)CO)C(=O)c2cc(NS(=O)(=O)c3cccs3)ccc2O[C@@H]1CN(C)S(C)(=O)=O | . | 13.8 | -0.6 | -6.0 | -4.7 | 0.0
Cc1ccc(S(=O)(=O)N[C@@H]2CC[C@@H](CCNC(=O)Cc3ccccn3)O[C@@H]2CO)cc1 | . | 1.7 | 4.6 | 1.2 | 1.3 | 0.0
C[C@H]1CN([C@@H](C)CO)C(=O)Cc2cc(NC(=O)Cn3cnnn3)ccc2O[C@@H]1CN(C)S(C)(=O)=O | . | -14.2 | 0.2 | 16.8 | . | -0.2
CN(C)CCN(C(=O)c1cccc(Cl)c1)c1nc2c(Cl)cccc2s1 | -7.8 | -13.4 | . | 0.2 | . | .
CC(=O)Nc1cccc(NC(=O)c2ccc(C)c([N+](=O)[O-])c2)c1 | . | -11.1 | -11.4 | . | 16.6* | 0.5
CC1CCCC(NC(=O)CN(C)S(=O)(=O)c2cnc[nH]2)C1C (centres undefined) | -9.8 | . | 11.1 | . | -1.7 | 43.2*
Cc1cccc(C)c1NC(=O)c1nc(S(=O)(=O)Cc2ccccc2)ncc1Cl | 4.1 | 134.7* | -1.4 | . | 4.8 | 0.4
CCOC(=O)N1CCC(N2CCCC(CO)(Cc3cccc(OC)c3)C2)CC1 (centres undefined) | -2.1 | . | 2.8 | 0.3 | 0.0 | 43.3*
O=C(C[C@H]1CC[C@@H]2[C@H](COC[C@@H](O)CN2Cc2cccc(Cl)c2)O1)Nc1nccs1 | -3.9 | 34.8 | 0.4 | 0.0 | 0.7 | -0.2
CCCCCCSc1ccc([C@@H]2[C@H]3C(=O)N(C)C(=O)[C@H]3[C@]3(C(=O)OC)CCCCN23)cc1OC | 31.5* | -5.1 | 4.0 | 0.5 | -1.5 | -0.2
CC(=O)N[C@@H]1C=C[C@@H](CC(=O)NCc2ccc(Cl)cc2)O[C@H]1CO | . | -2.5 | 2.2 | 0.3 | 2.3 | 0.0
CCN(CC)c1ccc(C(=S)NC2CCCCC2)cc1 | 5.6 | . | -20.6* | 0.8 | 0.3 | -0.1
O=C(NCc1ccncc1)c1ccc(Cl)c(S(=O)(=O)N2CCCCC2)c1 | -0.3 | . | 1.0 | . | 17.8* | 0.4
COc1cccc2cc(C(=O)N3CC(C)OC(C)C3)c(=O)oc12 (centres undefined) | 0.5 | -14.9 | 7.3 | . | -1.1 | -0.1
